From ChEMBL document CHEMBL1255303, “In vitro and in vivo antifungal activities of T-2307, a novel arylamidine” (2008)
≈ marks a conversion by molar mass, not a printed value.

How the values were obtained:
Assay type in all cases: functional
Candida parapsilosis = assay: Antifungal activity against Candida parapsilosis NBRC 10219 after 48 hrs by broth microdilution method; conditions: Lodderomyces parapsilosis, NBRC 10219, 48 h
Procedure, shortened: (§1)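 CLSI M27-A2 (yeasts) or M38-A (A. fumigatus) broth microdilution in RPMI 1640 buffered to pH 7.0 with 0.165 M MOPS. Final inocula were 0.65–2.5 × 10^3 CFU/ml for yeasts and 0.87–3.8 × 10^4 CFU/ml for filamentous fungi. Incubation was at 35°C for about 48 h (72 h for C. neoformans). MIC was the lowest concentration giving a prominent (~50%) turbidity drop versus growth control; amphotericin B required complete inhibition.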

Candida tropicalis = assay: Antifungal activity against Candida tropicalis clinical isolates after 48 hrs by broth microdilution method
Procedure, shortened: (§2)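 Clinical isolates from Japanese hospitals or culture collections were tested by broth microdilution in RPMI 1640-MOPS. Inoculum was 0.57 × 10^3–2.5 × 10^3 CFU/ml for yeasts and 0.4 × 10^4–3.3 × 10^4 CFU/ml for filamentous fungi. Incubation was at 35°C for about 48 h, or 72 h where footnoted. Results were summarised as MIC range, MIC50 and MIC90.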

Candida albicans [1] = assay: Antifungal activity against Candida albicans ATCC MYA-573 after 47 hrs by broth microdilution method; conditions: ATCC MYA-573, 47 h
Procedure, shortened: (§3)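 Fluconazole-resistant or susceptible-dose-dependent ATCC C. albicans strains were tested by CLSI M27-A2 broth microdilution in RPMI 1640–0.165 M MOPS, pH 7.0, with a final inoculum of 1.1–1.5 × 10^3 CFU/ml at 35°C for about 47 h. MIC was the lowest concentration with a prominent (~50%) turbidity decrease relative to growth control; amphotericin B was read at complete inhibition.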

Trichophyton rubrum = assay: Antifungal activity against Trichophyton rubrum NBRC 5467 after 72 hrs by broth microdilution method; conditions: NBRC 5467, 72 h
Procedure, shortened: (§4)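 CLSI M27-A2 (yeasts) / M38-A (moulds) broth microdilution in RPMI 1640 buffered to pH 7.0 with 0.165 M MOPS. Malassezia furfur got the same medium supplemented with glucose, bile salts, glycerol, glycerol monostearate and Tween 20. Final inoculum 0.65 × 10^3–2.5 × 10^3 CFU/ml for yeasts and 0.87 × 10^4–3.8 × 10^4 CFU/ml for filamentous fungi. Incubation at 35°C except M. racemosus and F. solani, which were held at 30°C.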

[2] = test system: Meyerozyma guilliermondii; assay: Antifungal activity against Candida guilliermondii IFO 10279 after 48 hrs by broth microdilution method; conditions: IFO 10279, 48 h; procedure, shortened: as §4
Candida albicans [3] = assay: Antifungal activity against Candida albicans ATCC MYA-575 after 47 hrs by broth microdilution method; conditions: ATCC MYA-575, 47 h; procedure, shortened: as §3
Nakaseomyces glabratus = assay: Antifungal activity against Candida glabrata ATCC 90030 after 48 hrs by broth microdilution method; conditions: ATCC 90030, 48 h; procedure, shortened: as §4
Aspergillus terreus = assay: Antifungal activity against Aspergillus terreus NBRC 33026 after 48 hrs by broth microdilution method; conditions: NBRC 33026, 48 h; procedure, shortened: as §4
Candida albicans [4] = assay: Antifungal activity against Candida albicans ATCC MYA-2732 after 47 hrs by broth microdilution method; conditions: ATCC MYA-2732, 47 h
Procedure, shortened: (§5)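 Fluconazole-resistant or susceptible-dose-dependent C. albicans ATCC strains were tested by broth microdilution in RPMI 1640-MOPS. Inoculum was 1.1 × 10^3–1.5 × 10^3 CFU/ml, with incubation at 35°C for about 47 h. Yeast MIC was read as about 50% turbidity decrease relative to growth control, except amphotericin B, read at complete inhibition.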

Rhizopus arrhizus = assay: Antifungal activity against Rhizopus oryzae NBRC 31005 after 24 hrs by broth microdilution method; conditions: NBRC 31005, 24 h; procedure, shortened: as §4
Scedosporium boydii = assay: Antifungal activity against Pseudallescheria boydii NBRC 32229 after 72 hrs by broth microdilution method; conditions: NBRC 32229, 72 h; procedure, shortened: as §4
Fusarium solani = assay: Antifungal activity against Fusarium solani IFO 31093 after 48 hrs by broth microdilution method; conditions: IFO 31093, 48 h; procedure, shortened: as §4
Cryptococcus neoformans [5] = assay: Antifungal activity against Cryptococcus neoformans clinical isolates after 72 hrs by broth microdilution method; procedure, shortened: as §2
Candida albicans [6] = assay: Antifungal activity against Candida albicans ATCC 24433 after 48 hrs by broth microdilution method; conditions: ATCC 24433, 48 h; procedure, shortened: as §1
Candida albicans [7] = assay: Antifungal activity against Candida albicans ATCC MYA-1003 after 47 hrs by broth microdilution method; conditions: ATCC MYA-1003, 47 h; procedure, shortened: as §3
Pichia kudriavzevii = assay: Antifungal activity against Candida krusei clinical isolates after 48 hrs by broth microdilution method
Procedure, shortened: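 Japanese hospital Candida isolates were tested by CLSI M27-A2 broth microdilution in RPMI 1640–MOPS, pH 7.0, with inocula of 0.57–2.5 × 10^3 CFU/ml at 35°C for about 48 h. Inocula came from 24-h potato dextrose agar cultures. MIC was the lowest concentration with about 50% turbidity reduction versus growth control (complete inhibition for amphotericin B). Range, MIC50 and MIC90 were reported.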

Candida albicans [8] = assay: Antifungal activity against Candida albicans ATCC 64124 after 47 hrs by broth microdilution method; conditions: ATCC 64124, 47 h; procedure, shortened: as §3
Aspergillus fumigatus = assay: Antifungal activity against Aspergillus fumigatus IFM 46895 after 48 hrs by broth microdilution method; conditions: IFM 46895, 48 h; procedure, shortened: as §4
Candida albicans [9] = assay: Antifungal activity against Candida albicans ATCC 64550 after 47 hrs by broth microdilution method; conditions: ATCC 64550, 47 h; procedure, shortened: as §5
Cryptococcus neoformans [10] = assay: Antifungal activity against Cryptococcus neoformans ATCC 90113 after 72 hrs by broth microdilution method; conditions: ATCC 90113, 72 h; procedure, shortened: as §4
Candida albicans [11] = assay: Antifungal activity against Candida albicans ATCC MYA-574 after 47 hrs by broth microdilution method; conditions: ATCC MYA-574, 47 h; procedure, shortened: as §5

`OC(Cn1cncn1)(Cn1cncn1)c1ccc(F)cc1F` [FLUCONAZOLE] was tested, and the MFC (Candida parapsilosis) was greater than 64 µg/mL, the MIC (Candida parapsilosis) was 1 µg/mL (≈ 3.27 µM) and the MIC50 (Candida tropicalis) was 0.5 µg/mL (≈ 1.63 µM). The MIC90 (Candida tropicalis) was 1 µg/mL (≈ 3.27 µM), the MIC (Candida albicans [1]) was greater than 64 µg/mL and the MFC (Trichophyton rubrum) was greater than 64 µg/mL. For the same compound, the MIC (Trichophyton rubrum) was 0.25 µg/mL (≈ 0.816 µM), the MFC [2] was greater than 64 µg/mL and the MIC [2] was 4 µg/mL (≈ 13.1 µM). The MIC (Candida albicans [3]) was 16 µg/mL (≈ 52.2 µM), the MFC (Nakaseomyces glabratus) was greater than 64 µg/mL and the MIC (Nakaseomyces glabratus) was 8 µg/mL (≈ 26.1 µM). It also gave an MFC (Aspergillus terreus) greater than 64 µg/mL, an MIC (Aspergillus terreus) greater than 64 µg/mL and an MIC (Candida albicans [4]) of 16 µg/mL (≈ 52.2 µM). It also gave an MFC (Rhizopus arrhizus) greater than 64 µg/mL, an MIC (Rhizopus arrhizus) greater than 64 µg/mL and an MFC (Scedosporium boydii) greater than 64 µg/mL. For the same compound, the MIC (Scedosporium boydii) was 16 µg/mL (≈ 52.2 µM), the MFC (Fusarium solani) was greater than 64 µg/mL and the MIC (Fusarium solani) was greater than 64 µg/mL. For the same compound, the MIC50 (Cryptococcus neoformans [5]) was 2 µg/mL (≈ 6.53 µM), the MIC90 (Cryptococcus neoformans [5]) was 4 µg/mL (≈ 13.1 µM) and the MFC (Candida albicans [6]) was greater than 64 µg/mL. It also gave an MIC (Candida albicans [6]) of 0.125 µg/mL (≈ 0.408 µM), an MIC (Candida albicans [7]) of 64 µg/mL (≈ 209 µM) and an MIC50 (Pichia kudriavzevii) of 64 µg/mL (≈ 209 µM). For the same compound, the MIC90 (Pichia kudriavzevii) was 64 µg/mL (≈ 209 µM), the MIC (Candida albicans [8]) was greater than 64 µg/mL and the MFC (Aspergillus fumigatus) was greater than 64 µg/mL. The MIC (Aspergillus fumigatus) was greater than 64 µg/mL, the MIC (Candida albicans [9]) was 16 µg/mL (≈ 52.2 µM) and the MFC (Cryptococcus neoformans [10]) was greater than 64 µg/mL. It also gave an MIC (Cryptococcus neoformans [10]) of 4 µg/mL (≈ 13.1 µM) and an MIC (Candida albicans [11]) of 64 µg/mL (≈ 209 µM).
